# LMPTP block – LMPTP phosphatase inhibitors, primary screen, biochemical, fluorescence intensity, uHTS | Low molecular weight phosphotyrosine protein phosphatase (Homo sapiens), P24666 | recombinant LMPTP-A, OMFP fluorogenic substrate | inhibition, % at 20 µM | 360,000 compounds, 0.22% hits | AID 651560, 2012;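 active = compounds that cut the enzyme signal by at least half of the control window in the single-dose screen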;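 note: plate controls were DMSO wells with enzyme plus substrate for no effect and substrate without enzyme for full effect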
#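 Assay system: LMPTP-A, protein tyrosine phosphatase of low molecular weight / Medium: pH 6.0 Bis-Tris buffer with DTT and Triton X-100 / Schedule: 50 min enzyme reaction at room temperature, protected from light / Measured by: endpoint fluorescence intensity from OMFP dephosphorylation / Read-out basis: % inhibition relative to no-enzyme and uninhibited control wells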
# STEP block – STEP phosphatase inhibitors, primary screen, biochemical, fluorescence intensity, uHTS. Tyrosine-protein phosphatase non-receptor type 5 (Homo sapiens), P54829. recombinant STEP, OMFP fluorogenic substrate. inhibition, % at 20 µM. 360,000 compounds, 0.25% hits. AID 588621, 2011;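 active = inhibition at 20 µM, scaled per plate between control wells, above about 37%, limit read from the data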;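 note: 0% = DMSO with enzyme and substrate and 100% = substrate only without enzyme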
# Target sequence (P54829 whole entry, looked up): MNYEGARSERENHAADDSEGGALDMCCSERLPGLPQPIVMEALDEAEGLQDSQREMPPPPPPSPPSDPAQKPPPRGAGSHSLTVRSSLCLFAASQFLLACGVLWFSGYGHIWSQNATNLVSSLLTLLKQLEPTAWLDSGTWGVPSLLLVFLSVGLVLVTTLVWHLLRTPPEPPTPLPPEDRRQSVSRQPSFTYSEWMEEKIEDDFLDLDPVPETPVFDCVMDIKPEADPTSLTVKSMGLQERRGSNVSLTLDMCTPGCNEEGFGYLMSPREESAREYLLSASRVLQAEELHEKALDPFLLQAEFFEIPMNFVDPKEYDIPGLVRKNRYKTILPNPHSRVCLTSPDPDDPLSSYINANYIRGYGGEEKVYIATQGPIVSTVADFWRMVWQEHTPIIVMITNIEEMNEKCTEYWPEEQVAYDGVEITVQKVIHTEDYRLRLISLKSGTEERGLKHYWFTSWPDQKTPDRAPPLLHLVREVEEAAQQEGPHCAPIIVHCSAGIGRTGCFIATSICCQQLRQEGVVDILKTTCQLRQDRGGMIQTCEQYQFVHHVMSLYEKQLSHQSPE
#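 Assay system: isolated STEP enzyme / Timing: 20 min at room temperature, dark / Doses: 20 µM, 1% DMSO / Technique: fluorescence intensity, excitation 480 nm, emission 540 nm / Reagent: fluorogenic phosphatase substrate OMFP at 25 µM final / Measure: percent inhibition scaled to no-enzyme and uninhibited-enzyme controls, plate-pattern corrected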
# DNMT1 inh – human DNMT1 methyltransferase inhibitors, primary screen, biochemical, molecular beacon, fluorescence, HinP1I cleavage, uHTS; DNA (cytosine-5)-methyltransferase 1 (Homo sapiens), P26358; inhibition (reported as % activation of signal), % at 10 µM; 360,000 compounds, 0.83% hits; in the data active = inhibition above about 50%
# SUMO1-SIM PPI – modulators of SUMO1 protein-protein interactions, primary screen, biochemical, uHTS; Small ubiquitin-related modifier 1 (Homo sapiens), P63165; SUMO1 binding to a labelled peptide, TR-FRET, 1 h; inhibition, % at 20 µM; 360,000 compounds, 0.33% hits; in the data active = inhibition above about 37%
# Target sequence (P63165 whole entry, looked up): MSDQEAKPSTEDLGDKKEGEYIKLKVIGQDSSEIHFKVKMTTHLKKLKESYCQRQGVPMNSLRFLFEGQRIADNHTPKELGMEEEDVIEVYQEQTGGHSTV
# Scp1 inh – Scp-1 phosphatase inhibitors, primary screen, biochemical, colorimetric, uHTS; Carboxy-terminal domain RNA polymerase II polypeptide A small phosphatase 1 (Homo …; Recombinant Scp1, phosphopeptide, malachite green phosphate absorbance; inhibition, % at 20 µM; 340,000 compounds, 0.88% hits;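 active = inhibition above about 50% at 20 µM, limit read from the data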;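 note: plate controls were DMSO wells with enzyme for no effect and wells lacking enzyme for full effect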
#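 Test system: SCP-1 catalytic domain; Buffer or medium: Acidic Tris acetate buffer with magnesium and detergent; Also added: Phosphorylated 17-residue peptide substrate; Compound: single 20 µM dose, 1% DMSO; Schedule: enzyme reaction 45 min at room temperature, colour 5 min, stabilisation 30 min; Signal: Phosphate-binding colour reagent, absorbance read at 630 nm.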
# Scp1 confirm – Scp-1 phosphatase inhibitors, retest, confirmation, biochemical, colorimetric, single concentration | recombinant SCP-1 catalytic domain, phosphate release, malachite green absorbance | shares compounds with Scp1 inh | 2,500 compounds, 61% hits | inhibition, % at 20 µM;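 note: plate controls were DMSO with enzyme for no effect and buffer wells lacking enzyme for full effect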
# MG interference – colorimetric readout interference by compounds, confirmation, artefact control for Scp-1 inhibitor project, biochemical, single concentration. shares compounds with Scp1 inh. Colorimetric interference counterscreen, malachite green absorbance 630 nm. apparent inhibition (interference), % at 20 µM. 2,500 tested, under 10 active. AID 540313, 2011;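 note: compounds added after enzyme reaction finished so only phosphate colour detection is probed; plate controls were DMSO wells with completed Scp-1 reaction for no effect and substrate wells lacking enzyme for full effect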
# Scp-1 Tm shift – Scp-1 binding by thermal shift, confirmation, orthogonal assay for Scp-1 inhibitor project, biophysical, differential scanning fluorimetry; shares compounds with Scp1 inh; Recombinant SCP1, Sypro Orange thermal shift Tm; thermal shift relative to vanadate control, % at 40 µM; 1,500 compounds, 25% hits;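 active = substances whose mean melting-temperature shift, as a percentage of the reference inhibitor's shift, reaches about 5.3%, limit read from the data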;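 note: 0% = Tm of DMSO wells and 100% = Tm with sodium orthovanadate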
# Active calls of the source: *; nt = no result shown. This is a sample that favours compounds with a hit; in the whole collection about 1.7% have one here.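 Rule for the calls, unless noted: active = inhibition of at least 30% at 20 µM; inactive = the rest.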
SMILES,LMPTP block,STEP block,DNMT1 inh,SUMO1-SIM PPI,Scp1 inh,Scp1 confirm,MG interference,others
Cc1cccc(C)c1NC(=O)C(c1ccc(C#N)cc1)n1c(=O)c(-c2ccccc2)nc2ccccc21 (configuration not stated),0,nt,nt,-31,nt,nt,nt,
Cn1c(=O)c2ncn(CC(=O)NCCOc3ccccc3)c2n(C)c1=O,-1,-2,4,0,-8,nt,nt,
COc1ccc(NC(=O)c2ccc(N3C(=O)C4CC=C(Cl)CC4C3=O)cc2)cc1 (configuration not stated),3,-3,-16,-2,5,nt,nt,
NC(=S)NN=Cc1nccc2ccccc12,0,0,-3,-25,23,nt,nt,
COc1ccc(CNC(=O)Cn2cnc3c(=O)n(C)c(=O)n(C)c32)cc1,-1,0,1,2,-6,-7,-8,
CC(=O)N1CCC(N(CCN2CCOCC2)C(=S)Nc2ccc(C)cc2C)CC1,1,6,4,5,-2,nt,nt,
COc1ccc(C(=O)CSc2nnc(-c3ccco3)n2C)cc1,-1,2,-2,1,0,nt,nt,
O=Cc1ccc(OCc2cccc(C(F)(F)F)c2)cc1O,3,8,0,6,62*,-23,-24,
CCOc1cc(/C=N/N=C2/NC(=O)C(CC(=O)O)S2)ccc1OCc1ccccc1Cl (configuration not stated),1,8,1,-3,75*,64*,-17,Scp-1 Tm shift=-17
Cc1cc(C)cc(N=C2NC(=O)/C(=C/c3cccs3)S2)c1,2,-1,-2,-7,20,nt,nt,
CC(=O)C(Cc1ccc(Cl)nc1)Cc1ccc(Cl)nc1,-1,-1,1,1,69*,-7,-13,
COCCN1C(=O)c2oc3ccccc3c(=O)c2C1c1ccc(OC)c(OC)c1 (configuration not stated),-1,-2,5,-5,60*,44*,-5,Scp-1 Tm shift=-8
Cc1cc(C(=O)N/N=C/c2cc(Br)ccc2OC(=O)c2ccccc2)n[nH]1,33,5,15,-1,94*,64*,-5,Scp-1 Tm shift=-3
Clc1ccc(-c2nc(NCCCN3CCOCC3)c3ccccc3n2)cc1,42,-1,14,5,2,nt,nt,
O=C(COC(=O)COc1ccc(Br)cc1)Nc1cccnc1Cl,0,0,-1,2,58*,-10,-12,
COc1cccc(C(O)c2ncc(-c3cccc4ccccc34)[nH]2)c1 (configuration not stated),-1,2,-1,-14,nt,nt,nt,
O=C(CNC(=O)c1cccs1)Nc1cccc(S(=O)(=O)N2CCOCC2)c1,0,-2,-2,-1,7,nt,nt,
Cc1ccc(S(=O)(=O)N2C[C@H]3[C@H]4C(=O)N(c5ccccc5)C(=O)[C@H]4C[C@H](OC(=O)NC4CC4)[C@@]3(O)C2)cc1,-1,-2,0,-1,nt,nt,nt,
COc1ccc(NC(=O)Nc2ccc3c(c2)C(=O)N([C@H](C)CO)C[C@H](C)[C@@H](CN(C)C(=O)Nc2ccccc2)O3)cc1,-1,-4,4,10,71*,8,-10,
O=C(Cn1cnc2sc(-c3ccccc3)cc2c1=O)NCc1ccccc1,7,1,11,-7,83*,62*,-17,Scp-1 Tm shift=-28
COc1ccc(NC(=O)c2ccc3c(c2)C(=O)N(CC2CCCO2)C3=O)c(OC)c1 (configuration not stated),-1,-2,1,-23,-5,nt,nt,
CCN(CC(=O)Nc1ccc2c(c1)OCCO2)C(=O)c1ccccc1Br,1,3,-3,-3,0,nt,nt,
O=C(COC(=O)c1cc(=O)[nH]c2ccccc12)NC1CCCCCCC1,0,7,2,-10,-5,nt,nt,
O=C(COC(=O)c1cc(=O)[nH]c2ccccc12)NC(=O)NC1CCCCC1,1,-2,1,-6,-6,-19,-16,
Cc1noc(C)c1S(=O)(=O)Nc1ccc2c(c1)C(=O)N([C@H](C)CO)C[C@H](C)[C@@H](CN(C)C(=O)NC1CCCCC1)O2,-1,-2,9,7,56*,21,-6,
SMILES,LMPTP block,STEP block,DNMT1 inh,SUMO1-SIM PPI,Scp1 inh,Scp1 confirm,MG interference,others
O=C(COc1ccccc1)NCC(=O)N/N=C/C=C/c1ccccc1,-2,-5,-1,0,-7,nt,nt,
C[n+]1cn(CC(O)COCc2ccccc2)c2ccccc21 (configuration not stated),-1,8,9,1,71*,71*,-16,Scp-1 Tm shift=-8
C=CCN1C(=O)c2ccccc2NC1c1cc(Br)cs1 (configuration not stated),1,-2,0,-4,-10,nt,nt,
O=C(O)C(F)=C(c1ccccc1)c1ccccc1,-3,2,1,4,52*,-10,-7,
O=C(COC(=O)c1ccc(Cl)c(S(=O)(=O)N2CCCC2)c1)NCc1ccccc1,7,10,12,5,50*,41*,-4,Scp-1 Tm shift=-1
O=C(Cc1ccc(Cl)cc1)NCC(=O)N1CCCCCC1,-4,0,0,-3,-5,nt,nt,
Cc1ccc(OCC(=O)Nc2ccc(CN3CCOCC3)cc2)cc1,0,-1,1,1,70*,-12,-15,
CC1(c2ccccc2)NC(=O)N(CC(=O)N(CC(=O)Nc2ccccc2C(F)(F)F)Cc2ccco2)C1=O (configuration not stated),-10,2,-3,-35,-10,nt,nt,
CCCCNC(=O)C1CC(=O)N(CCc2ccccc2)C1 (configuration not stated),-2,4,0,1,-7,nt,nt,

# Source: PubChem (Sanford-Burnham Center for Chemical Genomics)
